Published values collected from several papers.
Protocols differ between the studies behind these lines.
ABL1 Q252H non-phosphorylated: Tyrosine-protein kinase ABL1, non-phosphorylated (ABL1, Homo sapiens, UniProt P00519, Q252H)
ABL1 M351T phosphorylated: Tyrosine-protein kinase ABL1, phosphorylated (ABL1, Homo sapiens, UniProt P00519, M351T)
ABL1 Y253F phosphorylated: Tyrosine-protein kinase ABL1, phosphorylated (ABL1, Homo sapiens, UniProt P00519, Y253F)
ABL1 F317I non-phosphorylated: Tyrosine-protein kinase ABL1, non-phosphorylated (ABL1, Homo sapiens, UniProt P00519, F317I)
ABL1 F317I phosphorylated: Tyrosine-protein kinase ABL1, phosphorylated (ABL1, Homo sapiens, UniProt P00519, F317I)
ABL1 H396P non-phosphorylated: Tyrosine-protein kinase ABL1, non-phosphorylated (ABL1, Homo sapiens, UniProt P00519, H396P)
ABL1 E255K phosphorylated: Tyrosine-protein kinase ABL1, phosphorylated (ABL1, Homo sapiens, UniProt P00519, E255K)
ABL1 H396P phosphorylated: Tyrosine-protein kinase ABL1, phosphorylated (ABL1, Homo sapiens, UniProt P00519, H396P)
ABL1 phosphorylated: Tyrosine-protein kinase ABL1, phosphorylated (ABL1, Homo sapiens, UniProt P00519)
ABL1 non-phosphorylated: Tyrosine-protein kinase ABL1, non-phosphorylated (ABL1, Homo sapiens, UniProt P00519)

Structure (SMILES)	target	assay	conditions	remaining binding
O=C(c1ccc(Nc2ncc(Cl)c(-c3ccc(Cl)s3)n2)cc1)N1CCC(N2CCCC2)CC1	ABL1 Q252H non-phosphorylated	binding, competition with immobilised ligand	1 µM	1%
CN(CCCC(F)(F)F)c1nccc(-c2cnn3ncccc23)n1	Tyrosine-protein kinase ABL1 (ABL1, Homo sapiens, UniProt P00519, F317L)	binding	1 µM	100%
CCCOc1ccc([C@@H]2[C@@H](C(=O)O)[C@H](c3ccc4c(c3)OCO4)CN2CC(=O)Nc2c(CC)cccc2CC)cc1	Tyrosine-protein kinase ABL1, non-phosphorylated (ABL1, Homo sapiens, UniProt P00519, T315I)	cell-free assay, competition with immobilised ligand	1 µM	83%
C=CC(=O)N1CCC(C(=O)NCC(=O)N2CCN(c3nc(-c4cnc(N)nc4C(F)F)nc(N4CCOCC4)n3)CC2)CC1	ABL1 M351T phosphorylated	binding, competition with immobilised ligand	1 µM	99%
N[C@@H]1CCN(c2nccc(-c3cnn4ncccc34)n2)C1	Tyrosine-protein kinase ABL1 (ABL1, Homo sapiens, UniProt P00519, E255K)	binding	1 µM	100%
c1cncc(-c2cccc(Nc3nccc(NC4CCCCC4)n3)c2)c1	ABL1 Y253F phosphorylated	binding, competition with immobilised ligand	10 µM	12%
COc1cnc(Nc2cccc(S(N)(=O)=O)c2)nc1N1CCN(c2ccccc2)CC1	ABL1 F317I non-phosphorylated	binding, competition with immobilised ligand	1 µM	94%
CCN1CCN(Cc2ccc(C(=O)Nc3ccc(C)c(Oc4ccc5c(c4)CC(=O)N5)c3)cc2C(F)(F)F)CC1	ABL1 F317I phosphorylated	binding, competition with immobilised ligand	1 µM	24%
O=C(O)[C@@H]1[C@@H](Cn2nnc3ccccc3c2=O)CC[C@H]1C(=O)c1ccc(OCCC2CCOCC2)cc1	ABL1 H396P non-phosphorylated	cell-free assay, competition with immobilised ligand	1 µM	97%
O=C(c1ccc(Nc2nccc(-c3cc4ccccc4s3)n2)cc1)N1CCC(N2CCCC2)CC1	ABL1 E255K phosphorylated	binding, competition with immobilised ligand	1 µM	9.9%
COc1cnc(Nc2cccc(S(N)(=O)=O)c2)nc1N1CCN(c2ccccc2)C(=O)C1	ABL1 Y253F phosphorylated	binding, competition with immobilised ligand	1 µM	82%
O=C(Nc1c[nH]nc1C(=O)NC1CCNCC1)c1cc(F)cc(F)c1	Tyrosine-protein kinase ABL1, phosphorylated (ABL1, Homo sapiens, UniProt P00519, Q252H)	binding, competition with immobilised ligand	1 µM	99%
CN(C(=O)c1ccccc1)c1cc(N(C)c2ccc3c(c2)CCc2ccc(C(=O)NCCN4CCOCC4)cc2C3=O)ccc1F	ABL1 H396P phosphorylated	cell-free assay, competition with immobilised ligand	1 µM	100%
CN(c1nccc(-c2cnn3ncccc23)n1)C1CC1	ABL1 phosphorylated	binding	1 µM	99%
N#CC1(c2ccccn2)CCN(Cc2cc(C(=O)N3CCCC3)c(=O)n3ccccc23)CC1	ABL1 M351T phosphorylated	cell-free assay, competition with immobilised ligand	1 µM	100%
COc1ncc2cc3ccccc3nc2c1C#N	ABL1 M351T phosphorylated	cell-free assay, competition with immobilised ligand	5 µM	100%

Structure (SMILES)	target	assay	conditions	remaining binding
O=C(c1ccc(Nc2ncc(Cl)c(-c3cc4ccccc4s3)n2)cc1)N1CCC(N2CCCC2)CC1	Tyrosine-protein kinase ABL1, phosphorylated (ABL1, Homo sapiens, UniProt P00519, T315I)	binding, competition with immobilised ligand	1 µM	3.3%
c1cnn2ncc(-c3ccnc(N4CCC45COC5)n3)c2c1	Tyrosine-protein kinase ABL1 (ABL1, Homo sapiens, UniProt P00519, H396P)	binding	1 µM	66%
O=C(NCCCN1CCOCC1)c1ccc(Nc2nccc(-c3cc4ccccc4s3)n2)cc1	ABL1 H396P non-phosphorylated	binding, competition with immobilised ligand	1 µM	24%
CC(C)(O)c1cncc(-c2nc3ccc(F)cc3n2C2CC2)c1	ABL1 Q252H non-phosphorylated	cell-free assay, competition with immobilised ligand	1 µM	89%
Cc1cnc(Nc2ccc(C(=O)N3CCC(N4CCCC4)CC3)cc2)nc1-c1cc2ccccc2s1	ABL1 E255K phosphorylated	binding, competition with immobilised ligand	1 µM	1.4%
COc1ccnn2ncc(-c3ccnc(N(C)C)n3)c12	ABL1 phosphorylated	binding	1 µM	73%
CN([C@@H]1CCc2c(CC(=O)O)c3ccccc3n2C1)S(=O)(=O)c1ccc(F)cc1	Tyrosine-protein kinase ABL1, phosphorylated (ABL1, Homo sapiens, UniProt P00519, F317L)	cell-free assay, competition with immobilised ligand	1 µM	92%
C[C@@H](c1ccc(-n2cnc3c(N)ncnc32)cc1)N1CCc2nn(C)c(Cc3ccccc3)c2C1=O	ABL1 F317I phosphorylated	binding, competition with immobilised ligand	0.1 µM	62%
C[C@@H]1CN(c2cc(-c3nn(C)c4ccc(OC5(C)CC5)cc34)ncn2)C[C@H](C)O1	ABL1 F317I phosphorylated	binding	1 µM	75%
O=C(NCC1CCOCC1)c1n[nH]cc1NC(=O)c1c(F)cccc1F	ABL1 non-phosphorylated	binding, competition with immobilised ligand	1 µM	88%
CNC(=O)[C@@H]1CC[C@@H](n2c(-c3ccc4cnccc4c3)nc3ccc(C(=O)NCc4cccc(C(N)=O)c4)cc32)C1	ABL1 F317I non-phosphorylated	binding, competition with immobilised ligand	1 µM	100%
O=C(NCCCN1CCOCC1)c1ccc(Nc2ncc(Cl)c(-c3ccc(Cl)s3)n2)cc1	ABL1 F317I non-phosphorylated	binding, competition with immobilised ligand	1 µM	100%
CN(C)c1ncc(F)c(-c2cnn3ncccc23)n1	ABL1 non-phosphorylated	binding, competition with immobilised ligand	1 µM	89%
COc1cccc(CNC(=O)c2nc3scc(COCc4ccc(C(=O)O)cc4)c3c(=O)[nH]2)c1	ABL1 Y253F phosphorylated	cell-free assay, competition with immobilised ligand	1 µM	84.6%
C[C@@H]1CCN(c2nccc(-c3cnn4ncccc34)n2)C1	Tyrosine-protein kinase ABL1 (ABL1, Homo sapiens, UniProt P00519, Y253F)	binding	1 µM	88%
Nc1ncc2c(n1)-c1c([nH]c3ccc(C#CC4CC4)cc13)CCCC2	ABL1 H396P phosphorylated	binding, competition with immobilised ligand	1 µM	93%
